Measured values as given in ChEMBL document CHEMBL5356993, “Novel pyrazolo[3,4-d]pyrimidine derivatives: design, synthesis, anticancer evaluation, VEGFR-2 inhibition, and antiangiogenic activity” (RSC Med Chem, 2023).

Assays:
[1] = Cytotoxicity against human MCF-10A cells assessed as cell growth inhibition incubated for 72 hrs by MTT assay
OVCAR-3 = experiment: Antiproliferative activity against human OVCAR-3 cells assessed as cell growth inhibition at 10 uM incubated for 48 hrs by SRB assay relative to control; type: functional; details: read-out: GI
Summary of the method: (§1)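 Cells plated in 96-well plates at […] cells/well and preincubated 24 h at 37 °C, 5% CO2. Time-zero plates were TCA-fixed. Compound was diluted in medium with 50 µg/mL gentamicin and cells exposed for 48 h. Adherent cells fixed with 10% final TCA; suspension cells with 16% final TCA. Plates stained with 0.4% SRB in 1% acetic acid, dye solubilized in 10 mM Trizma, absorbance read at 515 nm. Percent growth calculated against time-zero and control.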

HOP-92 = experiment: Antiproliferative activity against human HOP-92 cells assessed as cell growth inhibition at 10 uM incubated for 48 hrs by SRB assay relative to control; type: functional; details: read-out: GI; summary of the method: as §1
HCC 2998 = experiment: Antiproliferative activity against human HCC 2998 cells assessed as cell growth inhibition at 10 uM incubated for 48 hrs by SRB assay relative to control; type: functional; details: read-out: GI
HOP-62 = experiment: Antiproliferative activity against human HOP-62 cells assessed as cell growth inhibition at 10 uM incubated for 48 hrs by SRB assay relative to control; type: functional; details: read-out: GI
OVCAR-4 = experiment: Antiproliferative activity against human OVCAR-4 cells assessed as cell growth inhibition at 10 uM incubated for 48 hrs by SRB assay relative to control; type: functional; details: read-out: GI
ACHN = experiment: Antiproliferative activity against human ACHN cells assessed as cell growth inhibition at 10 uM incubated for 48 hrs by SRB assay relative to control; type: functional; details: read-out: GI
RXF 393 = experiment: Antiproliferative activity against human RXF 393 cells assessed as cell growth inhibition at 10 uM incubated for 48 hrs by SRB assay relative to control; type: functional; details: read-out: GI; summary of the method: as §1
A498 = experiment: Antiproliferative activity against human A498 cells assessed as cell growth inhibition at 10 uM incubated for 48 hrs by SRB assay relative to control; type: functional; details: read-out: GI; summary of the method: as §1
MDA-MB-468 [2] = experiment: Antiproliferative activity against human MDA-MB-468 cells assessed as cell growth inhibition at 10 uM incubated for 48 hrs by SRB assay relative to control; type: functional; details: read-out: GI
SF-539 = experiment: Antiproliferative activity against human SF-539 cells assessed as cell growth inhibition at 10 uM incubated for 48 hrs by SRB assay relative to control; type: functional; details: read-out: GI; summary of the method: as §1
LOX IMVI = experiment: Antiproliferative activity against human LOX IMVI cells assessed as cell growth inhibition at 10 uM incubated for 48 hrs by SRB assay relative to control; type: functional; details: read-out: GI
[3] = target: Vascular endothelial growth factor receptor 2 (Homo sapiens, UniProt P35968); experiment: Inhibition of VEGFR-2 (unknown origin) incubated for 45 mins by Kinase-Glo Max assay
Vascular endothelial growth factor receptor 2, sequence (P35968 whole entry): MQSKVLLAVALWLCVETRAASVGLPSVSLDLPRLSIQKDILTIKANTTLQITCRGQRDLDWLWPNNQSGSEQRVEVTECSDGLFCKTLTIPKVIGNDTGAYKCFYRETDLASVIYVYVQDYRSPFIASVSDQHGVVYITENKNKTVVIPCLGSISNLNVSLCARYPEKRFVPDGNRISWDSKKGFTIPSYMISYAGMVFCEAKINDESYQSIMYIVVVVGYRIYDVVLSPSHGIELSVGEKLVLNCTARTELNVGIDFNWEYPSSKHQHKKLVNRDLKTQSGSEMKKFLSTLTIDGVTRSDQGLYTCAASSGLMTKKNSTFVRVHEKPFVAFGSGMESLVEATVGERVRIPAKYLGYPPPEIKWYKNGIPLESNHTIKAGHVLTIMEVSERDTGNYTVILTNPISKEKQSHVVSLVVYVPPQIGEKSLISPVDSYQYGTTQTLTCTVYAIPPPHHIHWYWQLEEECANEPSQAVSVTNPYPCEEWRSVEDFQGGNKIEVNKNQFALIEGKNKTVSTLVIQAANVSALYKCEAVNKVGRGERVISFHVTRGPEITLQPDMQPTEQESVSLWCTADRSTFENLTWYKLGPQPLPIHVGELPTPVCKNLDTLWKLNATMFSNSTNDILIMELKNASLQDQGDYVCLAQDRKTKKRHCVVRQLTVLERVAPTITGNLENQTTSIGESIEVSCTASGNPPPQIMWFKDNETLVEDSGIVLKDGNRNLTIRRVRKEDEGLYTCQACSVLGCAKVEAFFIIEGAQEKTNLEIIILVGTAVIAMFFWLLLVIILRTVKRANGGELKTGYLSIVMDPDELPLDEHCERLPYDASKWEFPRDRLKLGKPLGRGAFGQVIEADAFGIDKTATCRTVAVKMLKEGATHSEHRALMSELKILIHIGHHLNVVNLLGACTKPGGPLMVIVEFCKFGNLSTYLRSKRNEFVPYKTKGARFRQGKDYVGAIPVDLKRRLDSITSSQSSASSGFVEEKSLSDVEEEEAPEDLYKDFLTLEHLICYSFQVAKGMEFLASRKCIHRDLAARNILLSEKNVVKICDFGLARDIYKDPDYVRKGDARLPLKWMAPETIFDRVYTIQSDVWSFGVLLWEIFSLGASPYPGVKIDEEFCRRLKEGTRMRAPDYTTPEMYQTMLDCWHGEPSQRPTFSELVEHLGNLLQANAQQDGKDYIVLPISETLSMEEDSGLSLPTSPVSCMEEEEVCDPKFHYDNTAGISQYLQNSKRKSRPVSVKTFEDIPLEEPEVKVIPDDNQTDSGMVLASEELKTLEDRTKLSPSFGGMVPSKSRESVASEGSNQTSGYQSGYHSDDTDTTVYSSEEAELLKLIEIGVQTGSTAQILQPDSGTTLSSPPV

MDA-MB-435 = experiment: Antiproliferative activity against human MDA-MB-435 cells assessed as cell growth inhibition at 10 uM incubated for 48 hrs by SRB assay relative to control; type: functional; details: read-out: GI
M14 = experiment: Antiproliferative activity against human M14 cells assessed as cell growth inhibition at 10 uM incubated for 48 hrs by SRB assay relative to control; type: functional; details: read-out: GI; summary of the method: as §1
A549 = experiment: Antiproliferative activity against human A549 cells assessed as cell growth inhibition at 10 uM incubated for 48 hrs by SRB assay relative to control; type: functional; details: read-out: GI
IGROV-1 = experiment: Antiproliferative activity against human IGROV-1 cells assessed as cell growth inhibition at 10 uM incubated for 48 hrs by SRB assay relative to control; type: functional; details: read-out: GI
HT-29 = experiment: Antiproliferative activity against human HT-29 cells assessed as cell growth inhibition at 10 uM incubated for 48 hrs by SRB assay relative to control; type: functional; details: read-out: GI; summary of the method: as §1
T47D [4] = experiment: Antiproliferative activity against human T47D cells assessed as cell growth inhibition at 10 uM incubated for 48 hrs by SRB assay relative to control; type: functional; details: read-out: GI
Summary of the method: (§2)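 Cells pre-incubated 24 h at 37°C, 5% CO2, then exposed to compound (DMSO stock diluted in medium with 50 µg/mL gentamicin) for 48 h. Adherent cells fixed with cold TCA (final 10%, 60 min, 4°C); suspension cells fixed with 16% TCA final. Stained with 0.4% SRB in 1% acetic acid for 10 min, dye solubilized in 10 mM Trizma base, absorbance read at 515 nm. Growth calculated against time-zero and untreated control plates.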

MDA-MB-468 [5] = experiment: Cytotoxicity against human MDA-MB-468 cells assessed as cell growth inhibition incubated for 72 hrs by MTT assay; type: functional, cell-based; details: MDA-MB-468, 72 h
SNB-75 = experiment: Antiproliferative activity against human SNB-75 cells assessed as cell growth inhibition at 10 uM incubated for 48 hrs by SRB assay relative to control; type: functional; details: read-out: GI; summary of the method: as §2
SN12C = experiment: Antiproliferative activity against human SN12C cells assessed as cell growth inhibition at 10 uM incubated for 48 hrs by SRB assay relative to control; type: functional; details: read-out: GI
[6] = Selectivity index, ratio of IC50 for human MCF-10A cells to IC50 for human MDA-MB-468 cells; details: MCF-10A cells versus MDA-MB-468 cells
MCF7 = experiment: Antiproliferative activity against human MCF7 cells assessed as cell growth inhibition at 10 uM incubated for 48 hrs by SRB assay relative to control; type: functional; details: read-out: GI
BT-549 = experiment: Antiproliferative activity against human BT-549 cells assessed as cell growth inhibition at 10 uM incubated for 48 hrs by SRB assay relative to control; type: functional; details: read-out: GI
HCT-15 = experiment: Antiproliferative activity against human HCT-15 cells assessed as cell growth inhibition at 10 uM incubated for 48 hrs by SRB assay relative to control; type: functional; details: read-out: GI
NCI/ADR-RES = experiment: Antiproliferative activity against human NCI-ADR-RES cells assessed as cell growth inhibition at 10 uM incubated for 48 hrs by SRB assay relative to control; type: functional; details: read-out: GI
OVCAR-5 = experiment: Antiproliferative activity against human OVCAR-5 cells assessed as cell growth inhibition at 10 uM incubated for 48 hrs by SRB assay relative to control; type: functional; details: read-out: GI; summary of the method: as §1
UACC-62 = experiment: Antiproliferative activity against human UACC-62 cells assessed as cell growth inhibition at 10 uM incubated for 48 hrs by SRB assay relative to control; type: functional; details: read-out: GI; summary of the method: as §2
T47D [7] = experiment: Cytotoxicity against human T47D cells assessed as cell growth inhibition incubated for 72 hrs by MTT assay; type: functional, cell-based
[8] = Selectivity index, ratio of IC50 for human MCF-10A cells to IC50 for human T47D cells; details: MCF-10A cells versus T47D cells
MDA-MB-468 [9] = experiment: Induction of cell cycle arrest in human MDA-MB-468 cells assessed as accumulation of cells at G2/M phase at IC50 incubated for 24 hrs by RNase/PI staining based flow cytometry (reference value: 16.13 %); type: functional
MDA-MB-468 [10] = experiment: Induction of apoptosis in human MDA-MB-468 cells assessed as necrotic cells at IC50 incubated for 24 hrs by Annexin V/PI staining based flow cytometry (reference value: 1.59 %); type: functional
MDA-MB-468 [11] = experiment: Induction of apoptosis in human MDA-MB-468 cells assessed as total apoptotic cells at IC50 incubated for 24 hrs by Annexin V/PI staining based flow cytometry (reference value: 2.28 %); type: functional

| SMILES | inhibition of growth at 10 µM (OVCAR-3) | inhibition of growth at 10 µM (HOP-92) | inhibition of growth at 10 µM (HCC 2998) | inhibition of growth at 10 µM (HOP-62) | inhibition of growth at 10 µM (OVCAR-4) | inhibition of growth at 10 µM (ACHN) | inhibition of growth at 10 µM (RXF 393) | inhibition of growth at 10 µM (A498) | inhibition of growth at 10 µM (MDA-MB-468 [2]) | inhibition of growth at 10 µM (SF-539) | inhibition of growth at 10 µM (LOX IMVI) | inhibition of growth at 10 µM (MDA-MB-435) | inhibition of growth at 10 µM (M14) | inhibition of growth at 10 µM (A549) | inhibition of growth at 10 µM (IGROV-1) | inhibition of growth at 10 µM (HT-29) | inhibition of growth at 10 µM (T47D [4]) | inhibition of growth at 10 µM (SNB-75) | inhibition of growth at 10 µM (SN12C) | inhibition of growth at 10 µM (MCF7) | also measured |
| --- | --- | --- | --- | --- | --- | --- | --- | --- | --- | --- | --- | --- | --- | --- | --- | --- | --- | --- | --- | --- | --- |
| Cc1ccc(C(=O)Nc2ccc(-n3c(C)nc4c(cnn4-c4ccccc4)c3=O)cc2)cc1 | < 15% | < 15% | < 15% | 21.2% | 50.2% | 38.2% | < 15% | < 15% | 78.9% | 18.6% | 32.8% | 29.4% | 26.8% | 34.2% | 28.4% | 28.8% | 65.4% | 17.2% | 26.7% | 52.2% | IC50 at 72 h [1]: 58.2 µM; IC50 [3]: 261 nM; IC50 (MDA-MB-468 [5]): 16 µM; selectivity ratio [6]: 3.63; inhibition of growth at 10 µM (BT-549): 40.8%; inhibition of growth at 10 µM (HCT-15): 24.6%; inhibition of growth at 10 µM (NCI/ADR-RES): 47.3%; inhibition of growth at 10 µM (OVCAR-5): < 15%; inhibition of growth at 10 µM (UACC-62): 39.2% |
| Cc1nc2c(cnn2-c2ccccc2)c(=O)n1-c1ccc(NC(=O)c2ccc(F)cc2)cc1 | < 15% | < 15% | 20.1% | 35.4% | 59.9% | 39% | 20.9% | < 15% | 85.5% | < 15% | 38.2% | 46.2% | 37.1% | 45% | 26.5% | 36.5% | 82% | 35.5% | 25.6% | 64.2% | IC50 at 72 h [1]: 22.8 µM; IC50 (T47D [7]): 4.79 µM; selectivity ratio [8]: 4.75; Activity (MDA-MB-468 [9]): 9.12%; IC50 [3]: 63 nM; IC50 (MDA-MB-468 [5]): 3.34 µM; Activity (MDA-MB-468 [10]): 4.94%; selectivity ratio [6]: 6.81; inhibition of growth at 10 µM (BT-549): 54%; inhibition of growth at 10 µM (HCT-15): 33.9%; inhibition of growth at 10 µM (NCI/ADR-RES): 57.2%; inhibition of growth at 10 µM (OVCAR-5): < 15%; Activity (MDA-MB-468 [11]): 43.28%; inhibition of growth at 10 µM (UACC-62): 36.9% |
| Cc1nc2c(cnn2-c2ccccc2)c(=O)n1-c1ccc(NC(=O)c2ccc(Cl)cc2)cc1 | 17.4% | 37.8% | 15.8% | 41.1% | 53.9% | 32.6% | < 15% | < 15% | 84.3% | < 15% | 33.4% | 30.2% | 24.6% | 26.1% | 21.3% | 28% | 72.5% | 27.5% | 17% | 46.8% | IC50 at 72 h [1]: 34.6 µM; IC50 (T47D [7]): 20.1 µM; selectivity ratio [8]: 1.72; IC50 [3]: 200 nM; IC50 (MDA-MB-468 [5]): 10.7 µM; selectivity ratio [6]: 3.24; inhibition of growth at 10 µM (BT-549): 36%; inhibition of growth at 10 µM (HCT-15): 23.2%; inhibition of growth at 10 µM (NCI/ADR-RES): 44.5%; inhibition of growth at 10 µM (OVCAR-5): < 15%; inhibition of growth at 10 µM (UACC-62): 32.2% |
| CC(=O)Nc1ccc(-n2c(C)nc3c(cnn3-c3ccccc3)c2=O)cc1 | < 15% | 17% | < 15% | < 15% | 44.8% | 29.8% | < 15% | 16.1% | < 15% | 18.9% | 21.1% | 21.1% | < 15% | < 15% | < 15% | < 15% | < 15% | < 15% | 26.1% | 44.4% | inhibition of growth at 10 µM (BT-549): 48%; inhibition of growth at 10 µM (HCT-15): 15.1%; inhibition of growth at 10 µM (NCI/ADR-RES): < 15%; inhibition of growth at 10 µM (OVCAR-5): < 15%; inhibition of growth at 10 µM (UACC-62): 38.3% |
| Cc1nc2c(cnn2-c2ccccc2)c(=O)n1-c1ccc(NC(=O)c2ccccc2)cc1 | 16.8% | 29.2% | < 15% | 37.9% | 53.2% | 36.7% | 18.9% | < 15% | 71% | 19.8% | 26.8% | 27.2% | 23.6% | 28.9% | < 15% | 25.2% | 72.4% | 43.2% | 24.3% | 47.1% | IC50 at 72 h [1]: 55.5 µM; IC50 (T47D [7]): 35.5 µM; selectivity ratio [8]: 1.56; IC50 [3]: 178 nM; IC50 (MDA-MB-468 [5]): 27 µM; selectivity ratio [6]: 2.05; inhibition of growth at 10 µM (BT-549): 39.1%; inhibition of growth at 10 µM (HCT-15): 20.2%; inhibition of growth at 10 µM (NCI/ADR-RES): 30.4%; inhibition of growth at 10 µM (OVCAR-5): < 15%; inhibition of growth at 10 µM (UACC-62): 36.8% |
